An excerpt weighted towards active compounds, which were near 2.1% of everything screened.
M1 PAM: positive allosteric modulators of human M1 muscarinic receptor; P11229; CHO-K1 hM1, Fluo-8 calcium fluorescence, ACh EC20; 0% = ACh EC20, 100% = maximal ACh; activation, % at 3 µM; actives 0.088% (n = 360,000); AID 588819; in the data active = activation above about 19%, passing the limit was not always enough
CHRM5 antagonist: CHRM5 antagonism in calcium assay; CHO-hM5 cells, Fluo-8 calcium fluorescence, ACh EC80; inhibition, % at 3 µM; actives 0.59% (n = 360,000);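 active = inhibition above a per-plate cutoff, the mean of that plate's test compounds plus 3 SD, cut at about 27% in these data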
Target sequence (P08912 whole entry, looked up): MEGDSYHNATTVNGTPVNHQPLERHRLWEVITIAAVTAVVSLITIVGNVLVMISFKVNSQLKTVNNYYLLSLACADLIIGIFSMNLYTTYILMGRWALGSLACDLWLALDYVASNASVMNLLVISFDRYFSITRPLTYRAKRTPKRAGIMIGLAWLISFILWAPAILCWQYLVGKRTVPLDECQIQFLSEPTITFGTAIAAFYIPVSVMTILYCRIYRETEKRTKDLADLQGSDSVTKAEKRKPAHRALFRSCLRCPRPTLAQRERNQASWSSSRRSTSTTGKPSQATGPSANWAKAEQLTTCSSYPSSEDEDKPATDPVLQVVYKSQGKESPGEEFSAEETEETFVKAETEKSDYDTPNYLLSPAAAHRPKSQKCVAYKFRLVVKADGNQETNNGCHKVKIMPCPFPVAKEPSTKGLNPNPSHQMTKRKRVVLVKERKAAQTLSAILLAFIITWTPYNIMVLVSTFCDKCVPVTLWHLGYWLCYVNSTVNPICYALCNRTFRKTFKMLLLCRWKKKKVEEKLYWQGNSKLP
M5 ag: CHRM5 agonism in calcium assay | P08912 | CHO-K1 hM5 cells, Fluo-8 calcium fluorescence; 0% DMSO wells, 100% maximal acetylcholine response | activation, % at 3 µM | actives 0.19% (n = 360,000);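 active = activation above the run's mean over test compounds plus 3 SD, cut at about 23% in these data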;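 also: signal is peak over basal fluorescence ratio across the kinetic read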
M5 PAM: positive allosteric modulators of human muscarinic M5 receptor; activation, % at 3 µM; P08912; AID 624038; actives 0.3% (n = 360,000); CHO-K1 hM5, Fluo-8 calcium, ACh EC20 PAM; 0% = ACh EC20, 100% = ACh EC100;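 active = activation above the run cutoff, the mean activation of all test compounds plus 3 SD, cut at about 18% in these data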
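Probe or stimulus: acetylcholine, EC20 level; Assay system: human M5 receptor in CHO-K1 cells; Schedule: compound preincubation 140 s before EC20 acetylcholine addition; Technique: intracellular calcium via Fluo-8 fluorescence; Dosing: single-point, 3 µM nominal; Read-out basis: percent activation from peak-over-basal fluorescence ratio, scaled EC20-to-EC100 acetylcholine; Repeats: one well per compound, no replicates.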
CHRM1 agonist: human M1 muscarinic receptor agonism | P11229 | AID 588814 | activation, % at 3 µM | actives 0.33% (n = 360,000) | CHO-K1 hM1, Fluo-8 calcium fluorescence, agonist mode; 0% DMSO, 100% acetylcholine EC100;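 active = activation above the run's mean compound activation plus 3 SD, cut at about 16% in these data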;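 also: peak over basal fluorescence ratio within a 140 s kinetic read after compound addition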
M1 antag: blocks human M1 muscarinic receptor; AID 588852; P11229; CHO-K1 hM1, Fluo-8 calcium fluorescence, ACh EC80 antagonist; inhibition, % at 3 µM; actives 1.3% (n = 360,000);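 active = percent inhibition above its own plate's cutoff, namely the mean of that plate's compound wells plus 3 SD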;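 also: peak over basal fluorescence ratio during 140 s after agonist addition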
A number is an active result; . = inactive; / = no result given.

SMILES	M1 PAM	CHRM5 antagonist	M5 ag	M5 PAM	CHRM1 agonist	M1 antag
CCOc1ccc(NC(=O)CN(C)C(=O)c2cc(-c3ccc(OC)cc3)nc3ccccc23)cc1OCC	.	.	.	.	.	30.3
Cc1ccc(S(=O)(=O)N2CCC(C(=O)NCc3ccccc3CN3CCCC3)CC2)cc1	.	.	.	.	.	35
O=C(/C=C/c1cccc(Cl)c1)NCc1ccncc1	.	.	.	.	.	.
CCC(C#CCN1CCCCC1)(CC)OCCC#N	.	.	.	.	.	62.6
O=C(COc1ccc(S(=O)(=O)NC2CCCCC2)cc1)N1CCN(c2cccc(Cl)c2)CC1	.	.	.	.	.	26.4
Cc1nn(-c2cc(N3CCCCC3)ccc2[N+](=O)[O-])c(=O)c2ccccc12	.	.	.	.	.	.
Cc1ccc(C(=O)N(CCN(C)C)CC2CCCN(Cc3ccccc3F)C2)cc1C (configuration not stated)	.	.	.	.	.	.
O=C(NCc1ccccc1)C(c1ccccc1)N(Cc1ccc2c(c1)OCO2)C(=O)Cc1cccs1 (configuration not stated)	.	.	.	.	.	44.9
COc1cc(-c2cc(C(=O)N(C)Cc3ccccc3)c3ccccc3n2)cc(OC)c1OC	.	.	.	.	.	22.5
CC1(C(=O)Nc2ccc3c(c2)OCO3)CCN1C(=O)Cc1ccc(-c2ccccc2)cc1 (configuration not stated)	.	31	.	.	.	38
COc1ccc(-c2nnc(Nc3ccc(OC)c(C(=O)N4CCCCC4)c3)c3ccccc23)cc1	.	.	.	.	.	.
COc1ccc(-n2nc(C(=O)NCC(=O)Nc3cc(OC)c(OC)c(OC)c3)c3ccccc3c2=O)cc1OC	.	.	.	.	.	30
CC1(C)CC[C@]2(C(=O)O)CC[C@]3(C)C(=CC[C@@H]4[C@@]5(C)CC[C@H](O[C@@H]6O[C@H](C(=O)O)[C@@H](O)[C@H](O[C@@H]7OC[C@H](O)[C@H](O)[C@H]7O)[C@H]6O)C(C)(C)[C@@H]5CC[C@]43C)[C@@H]2C1	.	.	.	.	.	.
N=c1c2c(n(Cc3ccc(Cl)c(Cl)c3)c3c1CCC3)CCCC2	.	.	.	.	.	.
Cc1cc(C(=O)NC2CCCc3c2cnn3-c2ccc(C)c(C)c2)n(C)n1 (configuration not stated)	.	.	.	.	.	44
CN(C)CC(O)COC(c1ccccc1)c1ccccc1 (configuration not stated)	.	.	.	.	.	39
CCCOc1ccc(N2C(=O)CC(SC(=NCC)NCC)C2=O)cc1 (configuration not stated)	.	.	.	.	.	.
CCCCCCCCCCn1ccc(=N)cc1	.	.	.	.	.	63
Cc1ccc(CN2CCC(CNC(=O)c3ccc(NC(=O)C4=CSCCO4)cc3)CC2)cc1	.	.	.	.	.	.
Cc1ccc(S(=O)(=O)N/N=C/c2ccc(OC3CSC3)cc2)cc1	.	.	38	.	29	37
Cc1ccc(C2(c3ccc(C)cc3)CC2C(=O)Nc2ccc([N+](=O)[O-])cc2O)cc1 (configuration not stated)	.	.	.	.	.	25
COc1ccc(CNc2ncnc3sccc23)cc1	.	.	.	.	.	31
CN(CC1CCCN(CCc2ccc(Cl)cc2)C1)C(=O)C(=O)c1ccco1 (configuration not stated)	.	.	.	.	.	43.6
Cc1cccc(CN2CCCC(C(=O)c3ccc4c5c(cccc35)CC4)C2)n1 (configuration not stated)	.	.	.	.	.	95
COc1cccc(CN2CCCC(C(=O)c3ccc4c(c3)OCO4)C2)c1OC (configuration not stated)	.	.	.	.	.	57
SMILES	M1 PAM	CHRM5 antagonist	M5 ag	M5 PAM	CHRM1 agonist	M1 antag
CCOC(=O)N1CCC(c2[nH][nH]c(=O)c2C)CC1	.	.	.	.	.	.
Cc1ccc(S(=O)(=O)NNC(=O)CC#N)cc1	.	.	.	21	.	.
N=c1ccn(Cc2ccc(F)cc2)cc1	.	.	.	.	.	.
COc1ccc(-c2csc(NC(=O)c3ccc(S(C)(=O)=O)cc3)n2)cc1	.	.	23.4	.	.	.
CCCC(O)(CCN1CCCCC1)c1ccc(OCC)cc1 (configuration not stated)	.	.	.	.	.	.
O=C(O)CC1Sc2nc3ccccc3n2C1=O (configuration not stated)	.	.	.	.	.	.
CC1(C)CC(=O)c2c(O)cc(OCc3ccc(Br)cc3)cc2O1	.	.	.	.	.	.
Cc1ccc(NC(=O)c2nc(S(=O)(=O)Cc3ccccc3)ncc2Cl)cc1	.	.	.	.	.	.
Cc1ccc(NS(=O)(=O)c2c(C)[nH]c(C)c2C(=O)N2CCCCC2)cc1C	.	.	.	.	.	.
CC(C)NCc1cc(Br)ccc1OCc1ccccc1	.	.	.	.	34	.
NCCCC[C@H]1CN=C(N)N1CCC12CC3CC(CC(C3)C1)C2	.	.	.	.	.	59
Cc1nc2sccn2c(=O)c1S(=O)(=O)NCC1CCN(Cc2ccccc2Cl)CC1	.	.	.	.	.	39
COc1ccccc1C(CNC(=O)c1cccc(S(=O)(=O)Nc2ccc(F)cc2)c1)N1CCCC1 (configuration not stated)	.	47	.	.	.	101
Cc1ccc(C)c(NC(=O)CC2Sc3ccccc3NC2=O)c1 (configuration not stated)	.	.	.	.	.	.
O=C(Nc1cscc1S(=O)(=O)c1ccccc1)c1ccccc1Cl	.	.	.	.	.	.
COc1ccc(NC(=O)COc2cccc3c2OC(C)(C)C3)cc1OC	.	.	.	.	.	31.5
CCCN1CCc2c(sc(NC(=O)C3CCN(S(=O)(=O)c4cccs4)CC3)c2C(N)=O)C1	.	.	.	.	.	53
CCC(=O)N(Cc1cc(=O)[nH]c2ccccc12)c1ccccc1C	.	.	.	.	.	.
CCn1c(=O)c(C(=O)CN2CCCc3ccccc32)c(N)n(Cc2ccccc2)c1=O	.	.	.	.	.	22.2
Cc1nnsc1C(=O)NC1CCCc2c1cnn2-c1ccccc1F (configuration not stated)	.	.	.	.	.	.
C/C(=N\NC(=O)COc1cccc(C)c1)c1ccc2ccccc2c1O	.	.	.	.	.	.
CC(C)CCn1c(CN2CCN(Cc3ccccc3)CC2)nc2c1c(=O)[nH]c(=O)n2C	.	.	.	.	.	.

Bioassay records: PubChem, The Scripps Research Institute Molecular Screening Center
